The text below walks through data of ChEMBL document CHEMBL4765413, “Discovery of novel anti-angiogenesis agents. Part 11: Development of PROTACs based on active molecules with potency of promoting vascular normalization” (Eur J Med Chem, 2020).

The target in data set [1] is Vascular endothelial growth factor receptor 2 (Homo sapiens, UniProt P35968). The experiment in a line: Inhibition of recombinant human N-terminal GST-tagged VEGFR2 (789 to end residues) expressed in baculovirus infected Sf9 insect cells using Poly (4:1 Glu, Tyr) as substrate incubated for 1 hr by ADP-Glo luminescent assay.
Chain of Vascular endothelial growth factor receptor 2 (P35968 whole entry): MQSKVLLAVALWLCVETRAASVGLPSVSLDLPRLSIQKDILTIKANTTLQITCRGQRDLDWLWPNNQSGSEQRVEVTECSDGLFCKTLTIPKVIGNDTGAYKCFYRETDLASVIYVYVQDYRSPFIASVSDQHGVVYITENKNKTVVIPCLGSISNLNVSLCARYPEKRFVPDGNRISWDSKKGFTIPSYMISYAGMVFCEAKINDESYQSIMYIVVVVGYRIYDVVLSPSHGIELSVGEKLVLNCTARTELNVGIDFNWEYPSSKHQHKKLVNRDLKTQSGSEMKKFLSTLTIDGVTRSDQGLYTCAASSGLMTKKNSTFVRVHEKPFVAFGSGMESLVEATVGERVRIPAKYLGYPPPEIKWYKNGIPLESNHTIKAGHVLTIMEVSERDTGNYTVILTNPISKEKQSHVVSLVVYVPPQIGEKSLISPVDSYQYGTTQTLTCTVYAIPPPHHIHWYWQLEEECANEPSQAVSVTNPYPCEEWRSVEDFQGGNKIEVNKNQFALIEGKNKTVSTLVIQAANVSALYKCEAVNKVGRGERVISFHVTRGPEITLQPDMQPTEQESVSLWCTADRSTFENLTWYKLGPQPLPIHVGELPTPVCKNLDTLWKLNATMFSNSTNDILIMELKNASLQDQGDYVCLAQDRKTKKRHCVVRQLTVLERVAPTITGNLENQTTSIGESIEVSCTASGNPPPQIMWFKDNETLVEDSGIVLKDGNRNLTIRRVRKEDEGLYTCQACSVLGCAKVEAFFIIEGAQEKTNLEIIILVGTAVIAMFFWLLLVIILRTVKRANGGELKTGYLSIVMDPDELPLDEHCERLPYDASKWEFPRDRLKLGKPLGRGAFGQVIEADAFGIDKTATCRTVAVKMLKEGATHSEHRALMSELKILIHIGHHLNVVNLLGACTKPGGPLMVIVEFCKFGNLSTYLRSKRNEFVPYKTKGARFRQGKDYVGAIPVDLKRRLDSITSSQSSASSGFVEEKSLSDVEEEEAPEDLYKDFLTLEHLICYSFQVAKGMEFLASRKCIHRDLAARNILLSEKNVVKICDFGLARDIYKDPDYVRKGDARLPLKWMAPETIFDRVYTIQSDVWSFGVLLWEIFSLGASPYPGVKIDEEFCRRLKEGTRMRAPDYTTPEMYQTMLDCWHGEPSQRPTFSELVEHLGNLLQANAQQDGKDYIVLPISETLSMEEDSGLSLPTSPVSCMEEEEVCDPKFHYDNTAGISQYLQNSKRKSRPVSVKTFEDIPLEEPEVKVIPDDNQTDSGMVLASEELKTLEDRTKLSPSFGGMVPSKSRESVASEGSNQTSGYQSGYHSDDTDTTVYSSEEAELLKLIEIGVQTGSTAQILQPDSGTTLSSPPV
The test system of data set [2] is EA.hy 926. The experiment in a line: Antiangiogenic activity in human EA.hy 926 cells measured after 24 hrs by MTT assay. The following applies: EA.hy 926, 24 h.
The subject of data set [3] is HEK293. The experiment in a line: Cytotoxicity against HEK293 cells measured after 24 hrs by MTT assay. Format: cell-based. The note with it: human, hek293, 24 h.
Data set [4] has as its target von Hippel-Lindau disease tumor suppressor/Vascular endothelial growth factor receptor 2 (Homo sapiens) (UniProt P35968+P40337). The experiment in a line: Protac activity at VHL/VEGFR2 in human EA.hy 926 cells assessed as induction of VEGFR2 degradation at 80 uM measured after 72 hrs by Western blot analysis relative to control. Format: cell-based. The essentials: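 EA.hy926 cells were exposed to DMSO vehicle or test compound, then lysed in SDS sample buffer and normalized by BCA protein assay. Equal protein amounts were run on SDS-PAGE and transferred to PVDF. Membranes were blocked in 5% milk/TBS-Tween and probed with anti-VEGFR-2 (1:500), with GAPDH (1:10000) as loading control. Detection used HRP secondary and ECL, with densitometric quantification.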

Chain of von Hippel-Lindau disease tumor suppressor/Vascular endothelial growth factor receptor 2 (Homo sapiens) (P35968 20-1356 limits assumed): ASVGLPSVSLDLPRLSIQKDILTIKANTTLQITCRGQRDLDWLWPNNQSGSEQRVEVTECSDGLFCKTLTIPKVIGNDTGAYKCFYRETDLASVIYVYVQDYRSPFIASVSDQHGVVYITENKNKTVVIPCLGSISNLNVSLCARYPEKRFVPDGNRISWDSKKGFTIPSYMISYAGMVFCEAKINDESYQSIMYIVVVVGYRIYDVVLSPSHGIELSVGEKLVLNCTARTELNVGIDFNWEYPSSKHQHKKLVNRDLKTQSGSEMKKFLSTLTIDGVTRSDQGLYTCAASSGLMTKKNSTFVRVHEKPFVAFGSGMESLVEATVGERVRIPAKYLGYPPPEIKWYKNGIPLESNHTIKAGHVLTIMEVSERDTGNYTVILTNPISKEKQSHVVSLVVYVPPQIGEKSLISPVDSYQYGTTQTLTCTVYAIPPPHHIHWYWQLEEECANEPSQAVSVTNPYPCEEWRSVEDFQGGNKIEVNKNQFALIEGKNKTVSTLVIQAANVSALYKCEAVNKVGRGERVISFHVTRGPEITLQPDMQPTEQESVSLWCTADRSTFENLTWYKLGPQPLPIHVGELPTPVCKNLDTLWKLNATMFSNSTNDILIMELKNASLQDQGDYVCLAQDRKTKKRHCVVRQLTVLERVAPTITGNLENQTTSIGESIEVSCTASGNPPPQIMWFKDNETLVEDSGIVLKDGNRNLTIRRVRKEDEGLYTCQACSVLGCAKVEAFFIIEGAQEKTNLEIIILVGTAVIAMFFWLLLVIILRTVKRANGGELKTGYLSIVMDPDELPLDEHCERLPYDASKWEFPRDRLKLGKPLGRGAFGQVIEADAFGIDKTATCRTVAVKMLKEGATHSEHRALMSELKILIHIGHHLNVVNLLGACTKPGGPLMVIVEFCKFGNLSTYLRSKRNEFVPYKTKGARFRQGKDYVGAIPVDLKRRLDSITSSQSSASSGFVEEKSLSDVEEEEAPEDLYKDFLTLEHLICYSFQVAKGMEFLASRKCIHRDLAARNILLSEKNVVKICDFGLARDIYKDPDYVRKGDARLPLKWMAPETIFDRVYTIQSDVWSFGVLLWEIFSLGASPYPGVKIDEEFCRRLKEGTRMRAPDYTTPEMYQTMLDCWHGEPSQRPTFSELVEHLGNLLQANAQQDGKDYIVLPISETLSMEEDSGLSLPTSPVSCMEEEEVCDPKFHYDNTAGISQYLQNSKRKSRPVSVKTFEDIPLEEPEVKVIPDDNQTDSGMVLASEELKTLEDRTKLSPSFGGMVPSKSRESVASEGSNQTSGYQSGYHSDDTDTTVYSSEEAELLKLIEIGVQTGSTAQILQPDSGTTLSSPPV
Chain of von Hippel-Lindau disease tumor suppressor/Vascular endothelial growth factor receptor 2 (Homo sapiens) (P40337 whole entry partner): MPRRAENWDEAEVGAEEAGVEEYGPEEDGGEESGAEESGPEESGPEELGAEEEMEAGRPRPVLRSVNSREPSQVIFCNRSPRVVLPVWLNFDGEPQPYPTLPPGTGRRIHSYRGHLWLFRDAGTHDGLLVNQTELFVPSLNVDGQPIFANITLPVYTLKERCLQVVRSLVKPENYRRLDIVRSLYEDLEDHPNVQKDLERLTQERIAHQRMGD

Regarding `Cc1ncsc1-c1ccc(CNC(=O)[C@@H]2C[C@@H](O)CN2C(=O)[C@@H](NC(=O)CCCCCCCCCCC(=O)n2nc(N)c3c(-c4cccc(NC(=O)Nc5cccc(C(C)C)c5)c4)cccc32)C(C)(C)C)cc1`, the IC50 (as a rule, the concentration at which inhibition is half-maximal) in data set [1] turned out to be 208 nM; in data set [2], 32.8 µM. For the same compound, the values for the Activity entry in data set [3] and in data set [4] were “Non-Toxic” and 70%, respectively.

Turning to `Cc1ncsc1-c1ccc(CNC(=O)[C@@H]2C[C@@H](O)CN2C(=O)[C@@H](NC(=O)CCCCCC(=O)n2nc(N)c3c(-c4cccc(NC(=O)Nc5cccc(C(C)C)c5)c4)cccc32)C(C)(C)C)cc1`, the IC50 in data set [1] is more than 1000 nM; in data set [2] it was more than 100 µM. In data set [3], the Activity result is given as “Non-Toxic”.

In the case of `Cc1ccc(F)c(NC(=O)Nc2ccc(-c3cccc4c3c(N)nn4C(=O)CCCCCC(=O)N[C@H](C(=O)N3C[C@H](O)C[C@H]3C(=O)NCc3ccc(-c4scnc4C)cc3)C(C)(C)C)cc2)c1`, the IC50 is more than 1000 nM in data set [1] and 133 µM in data set [2]. In data set [3], the Activity entry is “Non-Toxic”.

As for `Cc1ncsc1-c1ccc(CNC(=O)[C@@H]2C[C@@H](O)CN2C(=O)[C@@H](NC(=O)CCCCCCCCCCCCCCC(=O)n2nc(N)c3c(-c4cccc(NC(=O)Nc5cccc(C(C)C)c5)c4)cccc32)C(C)(C)C)cc1`, the IC50 in data set [1] is more than 1000 nM; in data set [2], more than 100 µM. Further, the Activity entry in data set [3] is recorded as “Non-Toxic”.
